# In ChEMBL document CHEMBL1125797, “Synthesis, characterization and myocardial uptake of cationic bis(arene)technetium(I) complexes” (J Med Chem, 1991):
# Tests used:
# Rattus norvegicus [1] = test: Biodistribution of compound in rat blood after 5 min of administration.; assay type: ADME, organism-based; details: in vivo
# How it was run: (§1)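 Female Sprague-Dawley rats (150–200 g) received the complex in normal saline (~12.5 μCi/mL) through a lateral tail vein at ~25 μCi/kg. Rats were killed by cervical dislocation 5 min after injection. Tissues were washed with saline, blotted, weighed and γ-counted to give percent injected dose/g tissue.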
# Rattus norvegicus [2] = test: Biodistribution of compound in rat heart after 5 min of administration.; assay type: ADME, organism-based; details: in vivo; how it was run: as §1
# Rattus norvegicus [3] = test: Biodistribution of compound in rat kidney after 5 min of administration.; assay type: ADME, organism-based; details: in vivo; how it was run: as §1
# Rattus norvegicus [4] = test: Biodistribution of compound in rat lung after 5 min of administration.; assay type: ADME, organism-based; details: in vivo; how it was run: as §1
# [5] = Biodistribution of compound in rat muscle after 5 min of administration.; assay type: ADME, organism-based, Muscle tissue; details: in vivo; how it was run: as §1
# Rattus norvegicus [6] = test: Biodistribution of compound in rat blood at 90 min after intravenous administration; assay type: ADME, organism-based; details: in vivo, 1.5 h
# How it was run: (§2)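 Time course in Sprague-Dawley rats after lateral tail-vein injection of the 99mTc complex in normal saline (~12.5 μCi/mL) at ~25 μCi/kg. Tissues were sampled at the stated times, washed with saline, blotted, weighed and γ-counted to give percent injected dose per g. Values are averages of male and female rats.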
# Rattus norvegicus [7] = test: Biodistribution of compound in rat urine at 1440 min after intravenous administration; assay type: ADME, organism-based; details: in vivo, 24 h
# How it was run: (§3)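 Rats received the 99mTc complex in normal saline (~12.5 μCi/mL) by lateral tail vein injection at ~25 μCi/kg and were killed by cervical dislocation at the stated time. Tissues were washed with saline, blotted, weighed and γ-counted to give percent injected dose/g. Time-course values are averages of male and female rats.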
# Rattus norvegicus [8] = test: Biodistribution of compound in rat urine at 360 min after intravenous administration; assay type: ADME, organism-based; details: in vivo, 6 h; how it was run: as §3
# Rattus norvegicus [9] = test: Biodistribution of compound in rat blood at 1440 min after intravenous administration; assay type: ADME, organism-based; details: in vivo, 24 h; how it was run: as §2
# Rattus norvegicus [10] = test: Biodistribution of compound in rat blood at 180 min after intravenous administration; assay type: ADME, organism-based; details: in vivo, 3 h; how it was run: as §2
# Rattus norvegicus [11] = test: Biodistribution of compound in rat blood at 360 min after intravenous administration; assay type: ADME, organism-based; details: in vivo, 6 h; how it was run: as §2
# Rattus norvegicus [12] = test: Biodistribution of compound in rat blood at 5 min after intravenous administration; assay type: ADME, organism-based; details: in vivo; how it was run: as §2
# Rattus norvegicus [13] = test: Biodistribution of compound in rat gonads at 1440 min after intravenous administration; assay type: ADME, organism-based, Gonad; details: in vivo, 24 h; how it was run: as §2
# Rattus norvegicus [14] = test: Biodistribution of compound in rat gonads at 180 min after intravenous administration; assay type: ADME, organism-based, Gonad; details: in vivo, 3 h; how it was run: as §2
# Rattus norvegicus [15] = test: Biodistribution of compound in rat gonads at 360 min after intravenous administration; assay type: ADME, organism-based, Gonad; details: in vivo, 6 h; how it was run: as §2
# Rattus norvegicus [16] = test: Biodistribution of compound in rat gonads at 45 min after intravenous administration; assay type: ADME, organism-based, Gonad; details: in vivo, 0.75 h; how it was run: as §2
# Rattus norvegicus [17] = test: Biodistribution of compound in rat gonads at 5 min after intravenous administration; assay type: ADME, organism-based, Gonad; details: in vivo; how it was run: as §2
# Rattus norvegicus [18] = test: Biodistribution of compound in rat gonads at 90 min after intravenous administration; assay type: ADME, organism-based, Gonad; details: in vivo, 1.5 h; how it was run: as §2
# Rattus norvegicus [19] = test: Biodistribution of compound in rat heart at 1440 min after intravenous administration; assay type: ADME, organism-based; details: in vivo, 24 h; how it was run: as §2
# Rattus norvegicus [20] = test: Biodistribution of compound in rat heart at 180 min after intravenous administration; assay type: ADME, organism-based; details: in vivo, 3 h; how it was run: as §2
# Rattus norvegicus [21] = test: Biodistribution of compound in rat heart at 360 min after intravenous administration; assay type: ADME, organism-based; details: in vivo, 6 h; how it was run: as §2
# Rattus norvegicus [22] = test: Biodistribution of compound in rat heart at 45 min after intravenous administration; assay type: ADME, organism-based; details: in vivo, 0.75 h; how it was run: as §2
# Rattus norvegicus [23] = test: Biodistribution of compound in rat heart at 5 min after intravenous administration; assay type: ADME, organism-based; details: in vivo; how it was run: as §2
# Rattus norvegicus [24] = test: Biodistribution of compound in rat heart at 90 min after intravenous administration; assay type: ADME, organism-based; details: in vivo, 1.5 h; how it was run: as §2
# Rattus norvegicus [25] = test: Biodistribution of compound in rat kidney at 1440 min after intravenous administration; assay type: ADME, organism-based; details: in vivo, 24 h; how it was run: as §2
# Rattus norvegicus [26] = test: Biodistribution of compound in rat kidney at 180 min after intravenous administration; assay type: ADME, organism-based; details: in vivo, 3 h; how it was run: as §2
# Rattus norvegicus [27] = test: Biodistribution of compound in rat kidney at 360 min after intravenous administration; assay type: ADME, organism-based; details: in vivo, 6 h; how it was run: as §2
# Rattus norvegicus [28] = test: Biodistribution of compound in rat kidney at 45 min after intravenous administration; assay type: ADME, organism-based; details: in vivo, 0.75 h; how it was run: as §2
# Rattus norvegicus [29] = test: Biodistribution of compound in rat kidney at 5 min after intravenous administration; assay type: ADME, organism-based; details: in vivo; how it was run: as §2
# Rattus norvegicus [30] = test: Biodistribution of compound in rat kidney at 90 min after intravenous administration; assay type: ADME, organism-based; details: in vivo, 1.5 h; how it was run: as §2
# Rattus norvegicus [31] = test: Biodistribution of compound in rat liver at 1440 min after intravenous administration; assay type: ADME, organism-based; details: in vivo, 24 h; how it was run: as §2
# Rattus norvegicus [32] = test: Biodistribution of compound in rat liver at 180 min after intravenous administration; assay type: ADME, organism-based; details: in vivo, 3 h; how it was run: as §2
# Rattus norvegicus [33] = test: Biodistribution of compound in rat liver at 360 min after intravenous administration; assay type: ADME, organism-based; details: in vivo, 6 h; how it was run: as §3
# Rattus norvegicus [34] = test: Biodistribution of compound in rat liver at 5 min after intravenous administration; assay type: ADME, organism-based; details: in vivo; how it was run: as §3
# Rattus norvegicus [35] = test: Biodistribution of compound in rat liver at 90 min after intravenous administration; assay type: ADME, organism-based; details: in vivo, 1.5 h; how it was run: as §3
substance,measurement,setting,value
"Bis(1,2,3,5-tetramethylbenzene)technetium",Dose/g,Rattus norvegicus [1],0.1%
same,Dose/g,Rattus norvegicus [2],3.4%
same,Dose/g,Rattus norvegicus [3],6.7%
same,Dose/g,Rattus norvegicus [4],1.3%
same,Dose/g,[5],0.61%
same,Dose/ml,Rattus norvegicus [6],0.3 % dose
same,Dose/ml,Rattus norvegicus [7],20 % dose
same,Dose/ml,Rattus norvegicus [8],11 % dose
same,Dose/ml,Rattus norvegicus [9],0.07 % dose
same,Dose/ml,Rattus norvegicus [10],0.19 % dose
same,Dose/ml,Rattus norvegicus [11],0.15 % dose
same,Dose/ml,Rattus norvegicus [12],1.06 % dose
same,Dose/g,Rattus norvegicus [13],0.019 % dose
same,Dose/g,Rattus norvegicus [14],0.58 % dose
same,Dose/g,Rattus norvegicus [15],0.039 % dose
same,Dose/g,Rattus norvegicus [16],0.089 % dose
same,Dose/g,Rattus norvegicus [17],0.099 % dose
same,Dose/g,Rattus norvegicus [18],0.074 % dose
same,Dose/g,Rattus norvegicus [19],1.27 % dose
same,Dose/g,Rattus norvegicus [20],2.44 % dose
same,Dose/g,Rattus norvegicus [21],2.81 % dose
same,Dose/g,Rattus norvegicus [22],2.83 % dose
same,Dose/g,Rattus norvegicus [23],2.51 % dose
same,Dose/g,Rattus norvegicus [24],2.78 % dose
same,Dose/g,Rattus norvegicus [25],0.2 % dose
same,Dose/g,Rattus norvegicus [26],2 % dose
same,Dose/g,Rattus norvegicus [27],1.5 % dose
same,Dose/g,Rattus norvegicus [28],5.4 % dose
same,Dose/g,Rattus norvegicus [29],7.1 % dose
same,Dose/g,Rattus norvegicus [30],3.9 % dose/organ
same,Dose/g,Rattus norvegicus [31],0.2 % dose/organ
same,Dose/g,Rattus norvegicus [32],1 % dose/organ
same,Dose/g,Rattus norvegicus [33],0.9 % dose/organ
same,Dose/g,Rattus norvegicus [34],5.6 % dose/organ
same,Dose/g,Rattus norvegicus [35],2.5 % dose/organ
